# Results taken from PMC6039208 (Clinical and Translational Science, 2018).
# Legend:
# CYP3A4 = CYP3A4 (Homo sapiens, UniProt P08684); type: in vivo; conditions: patients with AML
# FLT3‐ITD [1] = conditions: cited from earlier work
# [2] = Population PK model of sorafenib and its N‐oxide metabolite in patients with AML; type: in vivo, human
# ERK = experiment: Exposure‐response; type: cell-based, human; conditions: for Imax,ERK, maximum inhibitory effect on ERK activity: as fraction
# Method in brief: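 Ex vivo ERK activity in FLT3‑ITD TF‑1 cells was read by Western blot as percent of each patient's baseline (100%). An inhibitory Emax model versus metabolite‑adjusted concentration was fitted sequentially to the PK model by FOCE‑I, with Imax estimated.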
# [3] = cited from earlier work
# [4] = cited from earlier work; remark: listed apart in the source
# FLT3‐ITD [5] = molecular target: T1, FLT3‐ITD (Homo sapiens, UniProt P36888); experiment: Exposure‐response; type: cell-based; conditions: doses given in this study (400 or 600 mg b.i.d.)
# T1 sequence (P36888 27-993): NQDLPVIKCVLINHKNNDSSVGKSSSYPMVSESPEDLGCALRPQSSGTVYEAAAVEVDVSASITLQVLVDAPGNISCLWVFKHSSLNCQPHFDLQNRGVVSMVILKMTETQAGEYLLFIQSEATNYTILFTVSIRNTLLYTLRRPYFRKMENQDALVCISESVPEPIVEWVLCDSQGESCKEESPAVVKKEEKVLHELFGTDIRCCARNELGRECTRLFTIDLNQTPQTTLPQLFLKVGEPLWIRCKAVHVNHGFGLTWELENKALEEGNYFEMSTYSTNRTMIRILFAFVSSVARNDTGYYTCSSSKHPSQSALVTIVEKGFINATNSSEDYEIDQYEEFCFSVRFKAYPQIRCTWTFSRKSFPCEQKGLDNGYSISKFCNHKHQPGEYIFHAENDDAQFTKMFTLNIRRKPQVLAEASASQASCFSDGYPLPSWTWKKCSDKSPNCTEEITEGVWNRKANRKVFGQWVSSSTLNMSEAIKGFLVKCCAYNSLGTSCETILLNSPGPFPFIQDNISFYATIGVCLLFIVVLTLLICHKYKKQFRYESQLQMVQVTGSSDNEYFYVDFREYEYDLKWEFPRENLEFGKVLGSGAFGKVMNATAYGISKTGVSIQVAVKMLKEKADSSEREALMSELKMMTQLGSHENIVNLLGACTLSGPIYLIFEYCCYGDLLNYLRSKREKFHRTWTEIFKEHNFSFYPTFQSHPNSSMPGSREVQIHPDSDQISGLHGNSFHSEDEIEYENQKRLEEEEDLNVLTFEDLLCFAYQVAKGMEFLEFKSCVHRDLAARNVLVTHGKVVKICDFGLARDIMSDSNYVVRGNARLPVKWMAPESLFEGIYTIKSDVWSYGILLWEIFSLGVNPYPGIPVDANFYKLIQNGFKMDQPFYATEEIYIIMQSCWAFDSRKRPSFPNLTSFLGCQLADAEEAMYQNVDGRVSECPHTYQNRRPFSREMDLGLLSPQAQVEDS
# [6] = FOCE‐I estimate, typical value at 80 kg
# Chain of CYP3A4 (P08684 whole entry): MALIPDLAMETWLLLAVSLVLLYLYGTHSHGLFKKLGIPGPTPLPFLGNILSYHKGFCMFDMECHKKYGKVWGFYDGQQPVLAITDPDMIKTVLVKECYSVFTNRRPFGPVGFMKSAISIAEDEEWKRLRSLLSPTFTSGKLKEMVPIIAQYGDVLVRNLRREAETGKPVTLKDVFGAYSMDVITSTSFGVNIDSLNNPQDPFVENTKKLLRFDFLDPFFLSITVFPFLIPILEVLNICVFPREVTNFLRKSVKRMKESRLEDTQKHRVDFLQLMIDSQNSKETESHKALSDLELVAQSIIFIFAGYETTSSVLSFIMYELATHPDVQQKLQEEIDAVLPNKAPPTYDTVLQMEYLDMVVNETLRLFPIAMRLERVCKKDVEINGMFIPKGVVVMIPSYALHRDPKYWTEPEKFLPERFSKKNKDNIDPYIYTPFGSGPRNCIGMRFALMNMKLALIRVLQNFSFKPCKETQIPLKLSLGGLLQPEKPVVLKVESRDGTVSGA
structure (smiles),measurement,setting,value
C[C@@H](c1ncncc1F)[C@](O)(Cn1cncn1)c1ccc(F)cc1F [voriconazole],change in sorafenib exposure in the presence of the inhibitor,CYP3A4,no change
CNC(=O)c1cc(Oc2ccc(NC(=O)Nc3ccc(Cl)c(C(F)(F)F)c3)cc2)cc[n+]1[O-] [sorafenib N‐oxide],"fold more potent than the parent drug, FLT3‐ITD potency","FLT3‐ITD [1]; in vitro study, N‐oxide vs sorafenib",14.59 fold
same,"CLm, clearance of the N‐oxide metabolite",[2]; [6],116 L/h
same,"V7, apparent volume of distribution (compartment A7) of the N‐oxide metabolite",[2]; [6],89.80 L
same,"CLm, clearance of the N‐oxide metabolite","[2]; median of 1,000 bootstraps",123 L/h
same,"V7, apparent volume of distribution (compartment A7) of the N‐oxide metabolite","[2]; median of 1,000 bootstraps",94.50 L
CNC(=O)c1cc(Oc2ccc(NC(=O)Nc3ccc(Cl)c(C(F)(F)F)c3)cc2)ccn1 [sorafenib],"Imax,ERK, maximum inhibitory effect on ERK activity",ERK; FOCE‐I estimate,0.84
same,extent of ERK activity inhibition,ERK; doses given in this study (400 or 600 mg b.i.d.),could not be completely inhibited
same,"Imax,ERK, maximum inhibitory effect on ERK activity","ERK; median of 1,000 bootstraps",0.82
same,dose‐limiting toxicity rate,"[3]; 400 mg b.i.d. regimen, 2/9 patients, original clinical trial ref 9",~20%
same,proportion of patients with AML able to adhere to dosing,[3]; continuous 400 mg b.i.d.,18%
same,in vitro FLT3‐ITD inhibitory activity compared with midostaurin,FLT3‐ITD [1],fourfold higher
same,dose above which saturable absorption occurs,[4],over 400 mg
same,time to steady‐state,[4],≤ 7 days
same,"K64, release rate constant from gallbladder back to the gastrointestinal track",[2]; FOCE‐I estimate,0.173 h⁻¹
same,"TENT, time controller of enterohepatic recirculation (time after dose)",[2]; FOCE‐I estimate,5.48 h
same,"fENT, fraction of sorafenib that goes through enterohepatic circulation",[2]; FOCE‐I estimate,50.20%
same,"Ka, absorption rate constant","[2]; FOCE‐I estimate, patients with AML, oral",3.75 h⁻¹
same,clearance,"[2]; human, plasma, oral, CL, total clearance, median of 1,000 bootstraps",237 mL/min
same,fraction unbound,"[2]; human, plasma, oral, fu, %fraction of unbound sorafenib, FOCE‐I estimate",0.0181
same,"K64, release rate constant from gallbladder back to the gastrointestinal track","[2]; median of 1,000 bootstraps",0.17 h⁻¹
same,"Ka, absorption rate constant","[2]; median of 1,000 bootstraps",3.78 h⁻¹
same,"TENT, time controller of enterohepatic recirculation (time after dose)","[2]; median of 1,000 bootstraps",5.47 h
same,"fENT, fraction of sorafenib that goes through enterohepatic circulation","[2]; median of 1,000 bootstraps",50.20%
same,concentration dependence of plasma protein binding,[2]; within the observed concentration range,concentration independent
same,extent of FLT3‐ITD activity inhibition,FLT3‐ITD [5],fully inhibited
